# Laboratory results as given in ChEMBL document CHEMBL2086235, “A novel thiazolidine compound induces caspase-9 dependent apoptosis in cancer cells” (Bioorg Med Chem, 2012).
# Calls of active or inactive are those of the source. The calls are words filed in the database; no cut-off is given here.
# Experiments:
# Assay type in all cases: functional, cell-based
# Huh-7 [1] = experiment: Growth inhibition of human HuH7 cells incubated for 48 hrs by Giemsa staining
# Procedure, shortened: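 Cells grown overnight, compound added from DMSO solution, then incubated 48 h more. Attached cells stained with Giemsa and photographed; qualitative read-out.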
# Huh-7 [2] = experiment: Induction of cell death in human HuH7 cells at 2.5 to 40 uM incubated for 72 hrs by SRB assay
# Procedure, shortened: (§1)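 Cells seeded and grown 24 h at 37 °C, then treated 72 h in triplicate. Fixed with cold 10% TCA 1 h at 4 °C, stained with 0.4% SRB in 1% acetic acid 10 min, washed in 1% acetic acid. Dye solubilized in 10 mM Tris base; absorbance read at 515 nm. Normalized to DMSO control and Tz; three independent experiments.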
# HCT-116 [3] = experiment: Induction of cell death in human HCT116 cells at 2.5 to 40 uM incubated for 72 hrs by SRB assay; procedure, shortened: as §1
# MCF7 = experiment: Induction of cell death in human MCF7 cells at 2.5 to 40 uM incubated for 72 hrs by SRB assay; procedure, shortened: as §1
# HepG2 = experiment: Cytotoxicity against human HepG2 cells incubated for 72 hrs by SRB assay; conditions: HepG2, 72 h
# Procedure, shortened: (§2)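 Cells grown in DMEM with 10% FCS, 2 mM L-glutamine, NEAA and antibiotics at 37 °C, 5% CO2, then seeded at 1000–5000 cells/well and grown 24 h. Compounds were added from DMSO for 72 h, following NCI guidelines. Cells were fixed in cold 10% TCA for 1 h at 4 °C and stained with 0.4% SRB in 1% acetic acid for 10 min. Bound dye was dissolved in 10 mM Tris and absorbance read at 515 nm.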
# [4] = Cytotoxicity against human MV cells incubated for 72 hrs by SRB assay; procedure, shortened: as §2
# [5] = Cytotoxicity against human FOCUS cells incubated for 72 hrs by SRB assay; procedure, shortened: as §2
# HCT-116 [6] = experiment: Cytotoxicity against human HCT116 cells incubated for 72 hrs by SRB assay; conditions: HCT-116, 72 h; procedure, shortened: as §2
# T47D = experiment: Cytotoxicity against human T47D cells incubated for 72 hrs by SRB assay; procedure, shortened: as §2
# BT-20 = experiment: Cytotoxicity against human BT20 cells incubated for 72 hrs by SRB assay; conditions: BT-20, 72 h; procedure, shortened: as §2
# CAMA-1 = experiment: Cytotoxicity against human CAMA1 cells incubated for 72 hrs by SRB assay; conditions: CAMA-1, 72 h; procedure, shortened: as §2
# MFE-296 = experiment: Cytotoxicity against human MFE296 cells incubated for 72 hrs by SRB assay; conditions: MFE-296, 72 h; procedure, shortened: as §2
SMILES,growth inhibition (GI) (Huh-7 [1]),further results
CCOC(=O)[C@@H]1CSC(c2ccccc2)N1C(=O)c1cn(Cc2ccccc2)nn1 (stereo not given in full),inactive,
COC(=O)CN(C[C@@H]1CSC(c2ccccc2)N1C(=O)c1ccccc1)C(=O)C(C)(C)C (stereo not given in full),inactive,
CC(C)(C)C(=O)N(CCc1ccsc1)C[C@@H]1CSC(c2ccccc2)N1C(=O)c1ccccc1 (stereo not given in full),inactive,Activity (Huh-7 [2]): inactive; Activity (HCT-116 [3]): inactive; Activity (MCF7): inactive
CCCCCCC(=O)N(CCc1ccsc1)C[C@@H]1CSC(c2ccccc2)N1C(=O)c1ccccc1 (stereo not given in full),inactive,
CCCCCCCCCCC(=O)N(CCc1ccsc1)C[C@@H]1CSC(c2ccccc2)N1C(=O)c1ccccc1 (stereo not given in full),inactive,
Cc1cn(CC(=O)N2C(c3ccccc3)SC[C@H]2C(=O)NC(C)C)c(=O)[nH]c1=O (stereo not given in full),inactive,
O=C(c1c(F)c(F)c(F)c(F)c1F)N(CCc1ccsc1)C[C@@H]1CSC(c2ccccc2)N1C(=O)c1ccccc1 (stereo not given in full),inactive,
CCOC(=O)[C@@H]1CSC(c2ccccc2)N1C(=O)c1cn(CCCCCCO)nn1 (stereo not given in full),inactive,
CCOC(=O)[C@@H]1CSC(c2ccccc2)N1C(=O)c1cn(CCc2ccccc2)nn1 (stereo not given in full),inactive,
CCOC(=O)[C@@H]1CSC(c2ccccc2)N1C(=O)c1cn(CCc2ccc(F)cc2)nn1 (stereo not given in full),inactive,
COC(=O)CN(C[C@@H]1CSC(c2ccccc2)N1C(=O)c1ccccc1)C(=O)c1c(F)c(F)c(F)c(F)c1F (stereo not given in full),inactive,
CCCCCCCCCCC(=O)N(CC(=O)OC)C[C@@H]1CSC(c2ccccc2)N1C(=O)c1ccccc1 (stereo not given in full),inactive,
CCCCCCC(=O)N(CC(=O)O)C[C@@H]1CSC(c2ccccc2)N1C(=O)c1ccccc1 (stereo not given in full),inactive,
CCOC(=O)Cn1cc(C(=O)N2C(c3ccccc3)SC[C@H]2C(=O)OCC)nn1 (stereo not given in full),inactive,
O=c1[nH]cc(F)c(=O)[nH]1 [FLUOROURACIL],,IC50 (HepG2): 5.7 µM; IC50 [4]: 9.97 µM; IC50 [5]: 7.69 µM; IC50 (HCT-116 [6]): 18.7 µM; IC50 (T47D): 8.91 µM; IC50 (BT-20): 47.3 µM; IC50 (CAMA-1): 1.28 µM; IC50 (MFE-296): 30.7 µM
